Experimental data gathered from unrelated publications.
TMEM97: Sigma intracellular receptor 2 (TMEM97, Homo sapiens, UniProt Q5BJF2)
CASP7: Caspase-7 (CASP7, Homo sapiens, UniProt P55210)
ADRA1D: Alpha-1D adrenergic receptor (ADRA1D, Homo sapiens, UniProt P25100)
ADRA2B: Alpha-2B adrenergic receptor (ADRA2B, Homo sapiens, UniProt P18089)
Prostate-specific antigen: Prostate-specific antigen (Homo sapiens, UniProt P07288)
SIGMAR1: Sigma non-opioid intracellular receptor 1 (SIGMAR1, Cavia porcellus, UniProt Q60492)

Compound | target | observed | action | technique | pH | notes | Ki [nM]
OCCCN1CC[C@@H]2C[C@H]1c1cc(-c3ccc(C(F)(F)F)cc3)ccc12 | TMEM97 | ligand displacement |  | radioligand |  |  | 17
COc1cc2c(cc1OC)CN(CCCNC(=O)c1ccc(C(=O)c3ccc([N+](=O)[O-])cc3)cc1)CC2 | TMEM97 | ligand displacement |  | radioligand |  | cell membranes | 1200
O=c1c(O)c(-c2cc(O)c(O)c(O)c2)oc2cc(O)cc(O)c12 | CASP7 | enzyme activity | inhibitor | fluorescence |  |  | 65900
O=C1c2ccccc2CCN1CCCCN1CCN(c2cccc(Cl)c2Cl)CC1 | ADRA1D | ligand displacement |  | radioligand |  |  | 78.4
Nc1ccnc2ccccc12 | ADRA2B | ligand displacement |  | radioligand |  | cell membranes | 53800
CCCC[C@H](NC(=O)[C@H](CCC(N)=O)NC(=O)[C@H](CO)NC(=O)[C@H](C)NC(=O)CCCCCN)C(=O)N[C@@H](CCCBr)B(O)O | Prostate-specific antigen | enzyme activity | inhibitor | fluorescence | pH 7.8 |  | 52.1
O=C(NCCN1CCCCC1)c1cc(Br)ccc1O | SIGMAR1 | ligand displacement |  | radioligand |  | cell membranes | > 10000
O=C1c2ccccc2CCN1CCCCN1CCN(c2ccccn2)CC1 | ADRA1D | ligand displacement |  | radioligand |  |  | 467
CCCC[C@H](NC(=O)[C@H](CCCCN)NC(=O)[C@H](CO)NC(=O)[C@H](CO)NC(=O)OCc1ccccc1)C(=O)N[C@@H](CCCBr)B(O)O | Prostate-specific antigen | enzyme activity | inhibitor | fluorescence | pH 7.8 |  | 24.2
CCCn1nc(C(=O)N2CCCCC2)c2c1CCC(Nc1ccc(N3CCCCC3)cc1)C2 (stereo not drawn) | TMEM97 | ligand displacement |  | radioligand |  |  | 787
CN(Cc1ccc(NC(=O)C2=Cc3cc(-c4ccc(OCCCCCF)cc4)ccc3CCC2)cc1)C1CCOCC1 | ADRA2B | ligand displacement |  | radioligand |  |  | 6810
O=C(c1ccc(CNCCCN2CCN(c3ccc(F)cc3)CC2)cc1)c1ccc([N+](=O)[O-])cc1 | TMEM97 | ligand displacement |  | radioligand |  | cell membranes | 34
CNC(=O)[C@@]12C[C@@H]1[C@@H](n1cnc3c(NC)nc(C#Cc4ccccc4)nc31)[C@H](O)[C@@H]2O | SIGMAR1 | ligand displacement |  | radioligand |  |  | 7110
O=C(c1ccc(CNCCCN2CCN(C3CCCCC3)CC2)cc1)c1ccc([N+](=O)[O-])cc1 | TMEM97 | ligand displacement |  | radioligand |  | cell membranes | 33
CCOC(=O)[C@@]12C[C@@H]1[C@@H](n1cnc3c(NC)nc(C#Cc4ccc(Cl)s4)cc31)[C@H](O)[C@@H]2O | SIGMAR1 | ligand displacement |  | radioligand |  |  | 1040
CCCC[C@H](NC(=O)[C@H](CCCCN)NC(=O)[C@H](CO)NC(=O)[C@H](CO)NC(=O)OCc1ccccc1)C(=O)N[C@@H](Cc1ccccc1)B(O)O | Prostate-specific antigen | enzyme activity | inhibitor | fluorescence | pH 7.8 |  | 165
CCCNc1nc2ccccc2n1Cc1ccc(Cl)cc1 | ADRA2B | ligand displacement |  | radioligand |  |  | 677
O=C(NCCN1CCCCC1)c1ccc(OCCF)c(Br)c1 | SIGMAR1 | ligand displacement |  | radioligand |  | cell membranes | 36.1
C[C@@H]1O[C@H](CNS(=O)(=O)c2ccc(CCN=[N+]=[N-])s2)[C@@H](O)[C@H](O)[C@@H]1O | Fucose-binding lectin PA-IIL (lecB, Pseudomonas aeruginosa, UniProt Q9HYN5) | ligand displacement |  | FP |  |  | 1520
O=C(CN(CCCCI)CCCN1CCN(C2CCCCC2)CC1)Nc1ccc(C(=O)c2ccccc2)cc1 | TMEM97 | ligand displacement |  | radioligand |  | cell membranes | 45
CCCC[C@H](NC(=O)[C@H](CCC(N)=O)NC(=O)[C@H](CO)NC(=O)C[C@@H](Cc1ccc2ccccc2c1)NC(=O)CCCCCN)C(=O)N[C@@H](CCCBr)B(O)O | Prostate-specific antigen | enzyme activity | inhibitor | fluorescence | pH 7.8 |  | 102
CCCCN1CCC(COC(=O)c2ccc(N)c(OCF)c2)CC1 | ADRA2B | cell-free assay |  | radioligand |  |  | > 10000
O=C(NCCN1CCCCC1)c1ccc(O)c(Br)c1 | SIGMAR1 | ligand displacement |  | radioligand |  | cell membranes | > 10000
Cc1cc(Oc2nccc3c2ccn3C)ccc1-c1c(C)c(=O)[nH]c(=O)n1C | Muscarinic acetylcholine receptor M3 (CHRM3, Homo sapiens, UniProt P20309) | ligand displacement |  | radioligand |  |  | 4200
C#CCNCc1ccc(C(=O)c2ccc([N+](=O)[O-])cc2)cc1 | TMEM97 | ligand displacement |  | radioligand |  | cell membranes | > 10000
O=c1c(O)c(-c2ccc(O)cc2)oc2cc(O)cc(O)c12 | CASP7 | enzyme activity | inhibitor | fluorescence |  |  | > 300000
CCCC[C@H](NC(=O)[C@H](CCC(N)=O)NC(=O)[C@H](CO)NC(=O)[C@H](Cc1ccccc1)NC(=O)CCCCCN)C(=O)N[C@@H](CCCBr)B1O[C@@H]2C[C@@H]3C[C@@H](C3(C)C)[C@]2(C)O1 | Prostate-specific antigen | enzyme activity | inhibitor | fluorescence | pH 7.8 |  | 73.3
CN(Cc1ccc(NC(=O)C2=Cc3cc(-c4ccc(OCCCF)cc4)ccc3CCC2)cc1)C1CCOCC1 | ADRA2B | ligand displacement |  | radioligand |  |  | 1200
CCCC[C@H](NC(=O)[C@H](CCC(N)=O)NC(=O)[C@H](CO)NC(=O)[C@H](C)NC(=O)CCCCCN)C(=O)N[C@@H](Cc1ccccc1)B(O)O | Prostate-specific antigen | enzyme activity | inhibitor | fluorescence | pH 7.8 |  | 310
CCCn1nc(C(=O)N2CCCCC2)c2c1CCC(N1CCC(c3ccncc3)CC1)C2 (stereo not drawn) | TMEM97 | ligand displacement |  | radioligand |  |  | 16
